“And” between values parts separate entries of the source, which are not always exact repeats. Identical values can stand only once. Like-named read-outs stand apart in the source and are kept apart here.
How the values were obtained:
MV FlAsH = MV FlAsH (Gallus gallus, UniProt Q02440, D297C/G292C/I296C/S293C/V295G); assay: Actin-activated steady-state ATPase, NADH coupled assay; type: biochemical, chicken; conditions: 20 μM actin, 25°C
[1] = read-out: KD of Mg for free ADP; previously determined; cited from earlier work
acto-MV FlAsH = acto-MV FlAsH (Gallus gallus, UniProt Q02440, D297C/G292C/I296C/S293C/V295G); assay: Mg dependence of ADP release rate constants; type: binding, chicken; conditions: read-out: KD.Mg, Eq. 14
In short: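 Acto-MV FlAsH·mantdADP (final 0.25 μM MV FlAsH, 0.5 μM actin, 10 μM mantdADP) stopped-flow mixed with 1 mM ATP at 25°C. Buffer: K50TCEP, pH 7.0, with 0.5–10 mM MgCl2; free Mg calculated from stability constants. FRET read with 365 nm excitation and 515 nm long-pass emission. Biexponential rate constants vs free Mg fitted to Eq. 14 to extrapolate Mg-free and Mg-saturated values and KD.Mg.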

actin-activated ATPase rate (MV FlAsH; K50 buffer containing 4 mM EDTA (Mg free)) [s⁻¹] | reduction in actin-activated ATPase activity (MV FlAsH; high free Mg (3–9 mM) versus low free Mg (0.1–0.3 mM)) | Kd (acto-MV FlAsH; actomyosin V strong ADP binding conformation) [µM] | Kd (acto-MV FlAsH; actomyosin V weak ADP binding conformation) [µM] | Compound | Kd [1] [µM]
0.06 |  |  |  | O=C(O)CN(CCN(CC(=O)O)CC(=O)O)CC(=O)O [EDTA, reference compound] | 
 | 50–60% and 60% | 900 ± 400 | 600 ± 300 | [Mg+2] [Mg, magnesium] | 350 ± 300

Source: publication PMC3855573 (Biochemistry, 2013)
